Only some compounds are listed: those with a hit (about 4% of all), similar ones and a draw of the others.
b-catenin transl = alters nuclear translocation of beta-catenin in HeLa cells; hit rate 0.3% among 190,000; AID 1665; nuclear translocation activity, % at 5 µM; immunofluorescence imaging;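 active = nuclear translocation activity above 50% at 5 µM, with a well cell count of 50 or more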;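 also: per-cell ratio of nuclear to cytoplasmic median beta-catenin stain intensity; plate controls were DMSO negative control for no effect and GSK-3 inhibitor IX positive control for full effect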
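System: Human HeLa cells, endogenous beta-catenin | Compound dosing: 5 µM primary, 0.02–20 µM confirmation | Timing: 24 h compound exposure at 37°C, 5% CO2 | Measured by: Fluorescence imaging of beta-catenin antibody stain plus DAPI | Read-out basis: % activation of per-cell nuclear versus cytoplasmic median beta-catenin signal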
KCC2 mod = modulates chloride dependent transport by human KCC2 | Q9H2X9 | KCC2 cells, thallium flux FluoZin-2 fluorescence | B-score of Tl+ flux slope (higher = more flux/activation; lower = inhibition) at 10 µM | hit rate 2.2% among 190,000 | AID 1456;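 active = thallium flux slope and its plate-corrected score both differing from the plate sample mean at a set confidence after two filtering rounds, in either direction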;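 also: slope of fluorescence scaled to starting intensity during 10 to 20 s after thallium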
Pf gamet viab = kills late stage P. falciparum gametocytes; P. falciparum stage V gametocytes, ATP luminescence, 24 h; inhibition, % at 10.9 µM; hit rate 0.065% among 150,000;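 active = inhibition above the mean plus 3 SD of compounds within the control limits, set per campaign, cut at about 38% in these data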;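 also: 0% = DMSO wells and 100% = medium only without gametocytes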
MT stabilize HCS = microtubule stabilization, imaging screen; HeLa tubulin immunostaining HCS, 24 h; share of cells brighter than vehicle mean+2SD; % tubulin-high responders, % at 10 µM; hit rate 0.83% among 200,000; AID 2205;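 active = plate Z-score above 3 for both tubulin-high and condensed-nucleus cell shares, with cell loss under 80%, at 10 µM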;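 also: anti alpha tubulin signal scored within the nucleus-defined area of each cell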
WT yeast gro inh = growth inhibition of WT yeast, mitochondrial fusion screen. mitochondrial fusion phenotypic screen, WT strain. inhibition, % at 10 µM. hit rate 2.1% among 190,000. AID 1362; in the data active = inhibition above about 58%; tested in S. cerevisiae
The depositor's hits bear a star; · = not tested or not shown.

SMILES | b-catenin transl | KCC2 mod | Pf gamet viab | MT stabilize HCS | WT yeast gro inh
CC(O)Cn1c(N2CCCC2)nc2c1c(=O)[nH]c(=O)n2C (stereo unspecified) | · | · | -6 | · | ·
Cc1ccc(CNC(=O)Cc2csc(Nc3nc(=S)[nH]c4ccccc34)n2)cc1 | 2 | 9.7* | · | 4 | -24
N#CC1=C2SCC(O)(c3ccccc3)N2C(=O)CC1c1ccccc1 (stereo unspecified) | 46 | -0.27 | · | 34* | 22
CCOc1ccc(-c2nnn(CC(=O)Nc3cc(OC)ccc3OC)n2)cc1OCC | 2 | 0.15 | 6 | 4 | 6
CC(C)CNC(=O)c1cccc(NC(=O)COc2ccc([N+](=O)[O-])cc2)c1 | 1 | · | 37 | 3 | 13
Cc1cccc(CSc2ncnc3c2cnn3Cc2ccccc2)c1 | -2 | -0.24 | -16 | 1 | 53
COc1ccc(-n2nc(C#N)c(Cl)cc2=O)cc1 | 6 | -1.4 | 5 | 5 | 67*
CSc1cc(-c2ccccc2)n(Cc2c(Cl)cccc2Cl)c(=O)c1C#N | · | · | 16 | 40* | -10
O=C(C1=C[C@@H](c2coc3ccccc3c2=O)C[C@@H](OCc2ccc(CO)cc2)O1)N1CCN(Cc2ccccc2)CC1 | 0 | -3.3* | · | 2 | 12
C/C(=N\Nc1nc(C)cc(-c2ccccc2)n1)c1cccc(N)c1 | · | · | -24 | · | ·
O=C(Oc1c(Cl)cc(Cl)c2cccnc12)c1cccc([N+](=O)[O-])c1 | 7 | 51* | · | 3 | 56
Cc1nnc(SCc2nnc(-c3ccccc3Br)o2)s1 | 0 | -0.19 | -14 | 2 | 2
CN1N=C(c2ccc(Cl)cc2)CC(c2ccc(Cl)cc2)C1=O (stereo unspecified) | 2 | -2 | 8 | 4 | 65*
O=C(NC(=S)NC1C2CC3CC(C2)CC1C3)C12CC3CC(CC(C3)C1)C2 (stereo unspecified) | -1 | 0.17 | · | 8 | 63*
Cn1cccc1/C=N/NC(=O)c1sc2ccccc2c1Cl | -2 | 1.9 | · | 4 | 5
CCNC(=O)Nc1ccc(-n2nc(C)c(C(=O)OCC)c2C)nc1 | 2 | -0.81 | -1 | 2 | -7
COc1ccccc1CN(Cc1cc2cc(C)ccc2[nH]c1=O)Cc1nnnn1CC1CCCO1 (stereo unspecified) | -3 | -1.7 | · | 11 | 0
O=C(Cc1cccc(NC(=O)C2CCN(C(=O)C3CCCCC3)CC2)c1)Nc1cccc(C(=O)N2CCCC2)c1 | · | · | -16 | · | ·
CCCn1nnnc1NC(=O)c1ccc2ccccc2c1 | 2 | 16* | -8 | 8 | 8
O=C(c1ccc(F)cc1)C(CN1CCOCC1)c1ccccc1 (stereo unspecified) | 0 | 1.5 | · | 10 | 81*
CC1CCc2c(sc(/N=C/c3ccco3)c2C(N)=O)C1 (stereo unspecified) | 0 | 0.016 | 7 | · | ·
Fc1cccc(/C=N/Nc2ccc3ccccc3n2)c1 | -2 | -1.8 | -4 | 6 | 20
COCCN(C(=S)Nc1ccc(C)c(C)c1)C(C)c1ccco1 (stereo unspecified) | · | -1.4 | 12 | 4 | 60*
O=[N+]([O-])c1cccc(N/N=C/c2cccc3ccccc23)c1 | -2 | 1.9 | 17 | 4 | 40
O=C(NC(=S)Nc1ccc(NC(=O)c2ccco2)cc1)c1ccccc1 | -6 | -1.1 | -9 | 5 | 4
SMILES | b-catenin transl | KCC2 mod | Pf gamet viab | MT stabilize HCS | WT yeast gro inh
CCCCOc1ccc(C(=O)N2CCCCCC2)cc1 | -1 | 0.49 | · | 3 | -5
CC(C)C1COC(c2cccn2Cc2ccccc2Cl)=N1 (stereo unspecified) | 0 | 0.73 | -5 | 6 | 65*
CC(C)NC(=S)NC(=O)c1ccc(Cl)cc1Cl | -1 | 29* | -4 | 4 | 11
O=[N+]([O-])c1ccc(N/N=C2/CCCCC2c2ccccn2)cc1 (stereo unspecified) | 3 | -0.93 | -1 | 5 | 74*
Cc1ccc2nc(-c3ccncc3)c(NC3CCCCC3)n2c1 | -2 | -0.8 | -22 | 2 | 1
O=C(Nc1nc(-c2ccccn2)cs1)C1CC1 | 3 | 0.47 | · | 7 | 10
Clc1nssc1=Nc1nncs1 | · | · | 7 | · | ·
Cc1cc(C)c(OC2(c3ccccc3)OC(=O)c3ccccc32)c(C)c1 (stereo unspecified) | 1 | -0.78 | · | 1 | 79*
Cc1cccc(NC(=S)NC2CCCC2)n1 | 9 | 0.026 | 16 | 2 | 72*
N#C/C(=C\c1c[nH]c2ccccc12)C(=O)NC1CCCC1 | · | · | -32 | · | ·
O=C(CCCn1c(=S)[nH]c2cc3c(cc2c1=O)OCO3)NCc1ccco1 | -3 | -0.01 | 21 | 2 | 23
Cc1c(Cc2ccccc2)sc(/N=C/c2ccc3ccccc3c2)c1C(N)=O | 101* | -0.34 | · | 19* | 1
C#CCSc1nccc(-c2nn(-c3ccc(C)cc3)ccc2=O)n1 | -1 | · | 12 | 3 | 12

Screens: PubChem BioAssay, several laboratories
